Measured values collected from several papers.
Each line is one published result; the experiments were not run side by side.
Target: Cyclin-dependent kinase 2 (CDK2, Homo sapiens, UniProt P24941)
Method: competition with immobilised ligand

Compound	test	setting	remaining binding
COc1ccc2c(c1)O[C@H](c1ccc(OC)c(OC)c1)C[C@@H]2NC(=O)C1(c2ccc3c(c2)OC(F)(F)O3)CC1	cell-free assay	1 µM	100%
CCN1CCN(Cc2ccc(C(=O)Nc3ccc(C)c(Oc4ccc5c(c4)CC(=O)N5)c3)cc2C(F)(F)F)CC1	binding	1 µM	82%
C[C@@H]1CN(c2ccc3ncc(-c4ccc5[nH]nc(C6CC6)c5c4)n3n2)C[C@H](C)O1	binding	0.5 µM	84%
F[C@@H]1CCN(c2nccc(-c3cnn4ncccc34)n2)C1	binding	1 µM	100%
O=C(c1ccc(Nc2nccc(-c3cc4ccccc4s3)n2)cc1)N1CCC(N2CCCC2)CC1	binding	1 µM	84%
FC(F)(F)Oc1cccc(-c2cnc3ccc(-c4ccncc4)nn23)c1	cell-free assay	5 µM	81%
Cn1nc(C(F)(F)F)cc1-c1cnc(N2CCc3cc(S(=O)(=O)Nc4c(F)cc(Cl)cc4F)cc(N4CCCC4=O)c32)nc1	cell-free assay	1 µM	100%
CNC(=O)[C@@H]1CC[C@@H](n2c(-c3ccc4cnccc4c3)nc3ccc(C(=O)NCc4cccc(C(N)=O)c4)cc32)C1	binding	1 µM	100%
O=S(=O)(NC1CCC(c2cc(F)ccc2F)(S(=O)(=O)c2ccc(Cl)cc2)CC1)C(F)(F)F (stereo not shown)	cell-free assay	1 µM	100%
CN(CCCC(F)(F)F)c1nccc(-c2cnn3ncccc23)n1	binding	1 µM	100%
COc1ccc2cc(OCC3(C(=O)O)CN(C(=O)c4ccc(F)cc4)C3)ccc2c1	cell-free assay	1 µM	91%
O=C(NCCCN1CCOCC1)c1ccc(Nc2ncc(Cl)c(-c3ccc(Cl)s3)n2)cc1	binding	1 µM	62%
O=C(O)c1cc(-c2ccc(C3CCNCC3)cc2)c2ccc(-c3ccc(C(F)(F)F)cc3)cc2c1	cell-free assay	1 µM	100%
O=C(Nc1c[nH]nc1C(=O)NC1CCNCC1)c1cc(F)cc(F)c1	binding	1 µM	98%
O=C(c1ccc(Nc2ncc(Cl)c(-c3cc4ccccc4s3)n2)cc1)N1CCC(N2CCCC2)CC1	binding	1 µM	12%
COc1cnc(Nc2cccc(S(N)(=O)=O)c2)nc1N1CCN(c2ccccc2)C(=O)C1	binding	1 µM	97%
